Common to all, as to format: functional
The subject of one experiment is Enterococcus faecalis. Put plainly: In Vitro antibacterial activity against (Ef) Enterococcus faecalis ATCC 29212. The method in brief: (§1)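 Panel of standard ATCC strains plus modified strains: methicillin-resistant, hyperpermeable, β-lactamase-producing (TEM1, TEM2, SHV) and β-lactamase-lacking. MIC determined in Mueller Hinton 2 medium, inoculum 10⁴ cells/mL, incubated 24 h at 37 °C.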

The subject of experiment [1] is Escherichia coli. As to the kind of experiment: In Vitro antibacterial activity against (Ec SHV) Escherichia coli […] strain. The method, boiled down: as §1
In experiment [2] the test system is Staphylococcus aureus. Put plainly: In vitro antibacterial activity against Sa(I) Staphylococcus aureus ATCC 29213. The method in brief: (§2)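 MIC was determined in Mueller Hinton 2 medium with an inoculum of 10⁴ cells/mL and incubation for 24 h at 37 °C. Strains: Sa(I) is S. aureus ATCC 29213; Sa MR(I) is a heterogeneous methicillin-resistant S. aureus; Sa MR(II) is a homogeneous methicillin-resistant S. aureus.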

Experiment [3] relates to Pseudomonas aeruginosa. As to the kind of experiment: In Vitro antibacterial activity against (Pa) Pseudomonas aeruginosa ATCC 27853. The method in brief: as §1
The test system of experiment [4] is Pseudomonas aeruginosa. As to the kind of experiment: In Vitro antibacterial activity against (Pa G242) hyperpermeable Pseudomonas aeruginosa strain. The method in brief: as §1
The test system of experiment [5] is Staphylococcus aureus. As to the kind of experiment: In vitro antibacterial activity against Sa MR(II) homogeneous methicillin resistant Staphylococcus aureus. The method, boiled down: as §2
The test system of experiment [6] is Escherichia coli. As to the kind of experiment: In Vitro antibacterial activity against (Ec L) Escherichia coli […] strain. The method in brief:
as §1

For experiment [7], the system named is Escherichia coli. Put plainly: In Vitro antibacterial activity against (Ec) Escherichia coli ATCC 25922. The method, boiled down: as §1
Experiment [8] concerns Escherichia coli. As to the kind of experiment: In Vitro antibacterial activity against (Ec TEM1) Escherichia coli […] strain. The method, boiled down:
as §1

The subject of experiment [9] is Staphylococcus aureus. Put plainly: In vitro antibacterial activity against Sa MR(I) heterogeneous methicillin resistant Staphylococcus aureus. The method, boiled down:
as §2

The subject of experiment [10] is Escherichia coli. As to the kind of experiment: In Vitro antibacterial activity against (Ec DC2) hyperpermeable Escherichia coli strain. The method, boiled down: as §1
The subject of experiment [11] is Escherichia coli. As to the kind of experiment: In Vitro antibacterial activity against (Ec TEM2) Escherichia coli […] strain. The method in brief:
as §1

The subject of experiment [12] is Pseudomonas aeruginosa. As to the kind of experiment: In Vitro antibacterial activity against (Pa) hyperpermeable Pseudomonas aeruginosa […] strain. The method, boiled down:
as §1

The subject of experiment [13] is Staphylococcus aureus. As to the kind of experiment: In vitro antibacterial activity against Sa(II) Staphylococcus aureus ATCC 25923. The method, boiled down:
as §1

≈ marks a conversion by molar mass, not a printed value.

One may read the MIC as the lowest concentration that inhibits growth of the organism. In the case of `C[C@@H](O)[C@H]1C(=O)N2C(C(=O)O)=C(CN(C)CC(=O)NCC(N)=O)S[C@H]12`, the MIC against Enterococcus faecalis was 8 µg/mL (≈ 21.5 µM); in the experiment with Escherichia coli [1], 0.5 µg/mL (≈ 1.34 µM); in the experiment on Staphylococcus aureus [2], 0.25 µg/mL (≈ 0.671 µM); against Pseudomonas aeruginosa [3] it was more than 64 µg/mL; against Pseudomonas aeruginosa [4] it was 0.5 µg/mL (≈ 1.34 µM); with Staphylococcus aureus [5] it was 4 µg/mL (≈ 10.7 µM). Besides, the MIC was determined as 0.5 µg/mL (≈ 1.34 µM) in the experiment with Escherichia coli [6]; 0.25 µg/mL (≈ 0.671 µM) with Escherichia coli [7]; 0.5 µg/mL (≈ 1.34 µM) with Escherichia coli [8]; 0.25 µg/mL (≈ 0.671 µM) with Staphylococcus aureus [9]; 1 µg/mL (≈ 2.69 µM) against Escherichia coli [10]; 0.5 µg/mL (≈ 1.34 µM) in the experiment on Escherichia coli [11]. Also, the values for the MIC against Pseudomonas aeruginosa [12] and against Staphylococcus aureus [13] were 1 µg/mL (≈ 2.69 µM) and 0.12 µg/mL (≈ 0.322 µM), respectively.
With `C[C@@H](O)[C@H]1C(=O)N2C(C(=O)O)=C(CN3C[C@@H](O)C[C@@H]3C(N)=O)S[C@H]12`, the MIC was 32 µg/mL (≈ 89.5 µM) in the experiment on Enterococcus faecalis; 1 µg/mL (≈ 2.8 µM) against Escherichia coli [1]; 0.12 µg/mL (≈ 0.336 µM) in the experiment with Staphylococcus aureus [2]; more than 64 µg/mL against Pseudomonas aeruginosa [3]; 1 µg/mL (≈ 2.8 µM) with Pseudomonas aeruginosa [4]; 16 µg/mL (≈ 44.8 µM) in the experiment with Staphylococcus aureus [5]. Besides, the minimal inhibitory concentration (MIC) in the experiment on Escherichia coli [6] is 1 µg/mL (≈ 2.8 µM); in the experiment on Escherichia coli [7], 1 µg/mL (≈ 2.8 µM); with Escherichia coli [8], 1 µg/mL (≈ 2.8 µM); against Staphylococcus aureus [9] it was 0.25 µg/mL (≈ 0.7 µM); against Escherichia coli [10], 1 µg/mL (≈ 2.8 µM); against Escherichia coli [11], 1 µg/mL (≈ 2.8 µM). In addition, the minimal inhibitory concentration (MIC) against Pseudomonas aeruginosa [12] was 0.5 µg/mL (≈ 1.4 µM); with Staphylococcus aureus [13], 0.06 µg/mL (≈ 0.168 µM).
As for `C[C@@H](O)[C@H]1C(=O)N2C(C(=O)O)=C(CN3C[C@@H](O)C[C@H]3C(N)=O)S[C@H]12`, the MIC is 16 µg/mL (≈ 44.8 µM) against Enterococcus faecalis; 2 µg/mL (≈ 5.6 µM) against Escherichia coli [1]; 0.25 µg/mL (≈ 0.7 µM) in the experiment on Staphylococcus aureus [2]; more than 64 µg/mL against Pseudomonas aeruginosa [3]; 2 µg/mL (≈ 5.6 µM) in the experiment with Pseudomonas aeruginosa [4]; 8 µg/mL (≈ 22.4 µM) against Staphylococcus aureus [5]. The MIC worked out at 2 µg/mL (≈ 5.6 µM) against Escherichia coli [6]; 0.5 µg/mL (≈ 1.4 µM) in the experiment with Escherichia coli [7]; 1 µg/mL (≈ 2.8 µM) with Escherichia coli [8]; 0.25 µg/mL (≈ 0.7 µM) with Staphylococcus aureus [9]; 2 µg/mL (≈ 5.6 µM) against Escherichia coli [10]; 2 µg/mL (≈ 5.6 µM) in the experiment with Escherichia coli [11]. In addition, the minimum inhibitory concentration (MIC) was 0.5 µg/mL (≈ 1.4 µM) against Pseudomonas aeruginosa [12] and 0.12 µg/mL (≈ 0.336 µM) against Staphylococcus aureus [13].
For the compound `C[C@@H](O)[C@H]1C(=O)N2C(C(=O)O)=C(CN3CCC(C(N)=O)CC3)S[C@H]12`, the MIC was 16 µg/mL (≈ 45 µM) in the experiment on Enterococcus faecalis; 2 µg/mL (≈ 5.63 µM) in the experiment with Escherichia coli [1]; 0.06 µg/mL (≈ 0.169 µM) in the experiment on Staphylococcus aureus [2]; more than 64 µg/mL against Pseudomonas aeruginosa [3]; 2 µg/mL (≈ 5.63 µM) in the experiment with Pseudomonas aeruginosa [4]; 2 µg/mL (≈ 5.63 µM) with Staphylococcus aureus [5]. Also, the MIC with Escherichia coli [6] amounted to 2 µg/mL (≈ 5.63 µM); against Escherichia coli [7] it was 2 µg/mL (≈ 5.63 µM); in the experiment with Escherichia coli [8], 2 µg/mL (≈ 5.63 µM); in the experiment with Staphylococcus aureus [9], 0.12 µg/mL (≈ 0.338 µM); with Escherichia coli [10], 2 µg/mL (≈ 5.63 µM); against Escherichia coli [11], 2 µg/mL (≈ 5.63 µM). For the same compound, the MIC came to 1 µg/mL (≈ 2.81 µM) with Pseudomonas aeruginosa [12] and 0.015 µg/mL (≈ 0.0422 µM) with Staphylococcus aureus [13].
Turning to `C[C@@H](O)[C@H]1C(=O)N2C(C(=O)O)=C(CN3CCC[C@H]3C(=O)O)S[C@H]12`, the MIC against Enterococcus faecalis was more than 64 µg/mL; with Escherichia coli [1], 8 µg/mL (≈ 23.4 µM); against Staphylococcus aureus [2], 0.03 µg/mL (≈ 0.0876 µM); in the experiment with Pseudomonas aeruginosa [3], more than 64 µg/mL; against Pseudomonas aeruginosa [4], 4 µg/mL (≈ 11.7 µM); with Staphylococcus aureus [5] it was 32 µg/mL (≈ 93.5 µM). In addition, the MIC came out at 8 µg/mL (≈ 23.4 µM) with Escherichia coli [6]; 2 µg/mL (≈ 5.84 µM) against Escherichia coli [7]; 8 µg/mL (≈ 23.4 µM) in the experiment with Escherichia coli [8]; 1 µg/mL (≈ 2.92 µM) against Staphylococcus aureus [9]; 16 µg/mL (≈ 46.7 µM) against Escherichia coli [10]; 32 µg/mL (≈ 93.5 µM) in the experiment with Escherichia coli [11]. Moreover, the minimal inhibitory concentration (MIC) against Pseudomonas aeruginosa [12] turned out to be 32 µg/mL (≈ 93.5 µM); in the experiment on Staphylococcus aureus [13] it was 0.5 µg/mL (≈ 1.46 µM).
Take `C[C@@H](O)[C@H]1C(=O)N2C(C(=O)O)=C(COC(N)=O)S[C@H]12` [RITIPENEM]: the minimal inhibitory concentration (MIC) is 2 µg/mL (≈ 6.94 µM) with Enterococcus faecalis; 1 µg/mL (≈ 3.47 µM) in the experiment with Escherichia coli [1]; 0.12 µg/mL (≈ 0.416 µM) against Staphylococcus aureus [2]; more than 64 µg/mL in the experiment on Pseudomonas aeruginosa [3]; 1 µg/mL (≈ 3.47 µM) in the experiment on Pseudomonas aeruginosa [4]; 2 µg/mL (≈ 6.94 µM) against Staphylococcus aureus [5]. Moreover, the minimal inhibitory concentration (MIC) against Escherichia coli [6] amounted to 1 µg/mL (≈ 3.47 µM); against Escherichia coli [7], 0.5 µg/mL (≈ 1.73 µM); against Escherichia coli [8] it was 1 µg/mL (≈ 3.47 µM); in the experiment with Staphylococcus aureus [9] it was 0.12 µg/mL (≈ 0.416 µM); in the experiment on Escherichia coli [10] it was 1 µg/mL (≈ 3.47 µM); against Escherichia coli [11] it was 1 µg/mL (≈ 3.47 µM). In addition, the MIC in the experiment on Pseudomonas aeruginosa [12] stood at 0.5 µg/mL (≈ 1.73 µM); in the experiment on Staphylococcus aureus [13], 0.06 µg/mL (≈ 0.208 µM).
